Source: PubChem BioAssay AID504490 (NMMLSC, 2011)
Out of some 340,000 compounds screened, about 1,100 (0.32%) were called active.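 The calls were made as follows: active = inhibition above a set limit, near 3 SD of compounds lacking own fluorescence (cut at about 54% in these data); inactive = the rest.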 The entries come from a sample that favours actives as a whole.

What follows are compounds tested on beta-arrestin 1 C-terminal peptide binding to AP2 beta2-adaptin appendage (human) (assay: inhibitors of beta-arrestin/AP2 binding, primary screen, biochemical, GPCR trafficking, flow cytometry (AID 504490;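 also: plate controls were DMSO wells for no effect and 5 µM unlabelled arrestin peptide for full effect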)). Conditions: FITC-arrestin peptide / GST-AP2 beads, at 10 µM, stronger effect = higher value, AP2 beta2 appendage carries R879A mutation.
Method in brief: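 system = GST-tagged AP2 beta2-adaptin appendage (R879A) on 4 µm glutathione beads | reagent = FITC-labelled arrestin peptide probe, 50 nM final | schedule = compound with beads 12 min RT, then probe 1 h RT | signal = HyperCyt-sampled flow cytometry, FL1 channel, ex 488/em 535 nm | read-out = percent response from loss of bead-bound FITC fluorescence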

Compound | inhibition
Cc1ccc(NC(=O)CN2CCC3(O)CCCCC3C2c2ccc3c(c2)OCO3)c(C)c1 (configuration not stated) | 1.75% (inactive)
O=S(=O)(c1ccccc1)N(Cc1cccc(F)c1)c1ccccc1 | 6.33% (inactive)
O=C(NC1=CC(=O)c2ccccc2C1=O)c1ccccc1 | 19.2% (inactive)
COc1ccc(CN2CCN(C(=O)CCC(=O)Nc3nnc(C(C)C)s3)CC2)cc1F | 17.3% (inactive)
NC(=O)c1ccc(Nc2ccc3c(c2)CCC3)c([N+](=O)[O-])c1 | 38.4% (inactive)
CCc1ccc(NC(=O)Nc2ccncc2)cc1 | 0.23% (inactive)
O=C(Nc1ccccc1N1CCOCC1)c1ccncc1 | -0.66% (inactive)
CN1C(=O)/C(=C/c2ccco2)SC1=Nc1cccc(C(=O)O)c1 | 62.3% (active)
O=C(NCCN1CCOC1=O)C1CCC(=O)N(CCc2ccc(Cl)cc2)C1 (configuration not stated) | -10.1% (inactive)
Cn1c(N)c(C(=O)COC(=O)c2cnc(Cl)c(Cl)c2)c(=O)n(C)c1=O | -4.58% (inactive)
O=c1[nH]n2c(-c3ccccc3)nc(O)c2c2ccccc12 | -0.17% (inactive)
Cc1cccc(Oc2c([N+](=O)[O-])c(=O)n(C)c3ccccc23)c1 | 8.99% (inactive)
COc1ccccc1NC(=O)c1c(Br)cnn1C | 6.15% (inactive)
Cn1c(=O)c([N+](=O)[O-])c(Oc2ccccc2)c2ccccc21 | 54.9% (active)
O=C(c1ccc(Cl)s1)N(Cc1nnc(-c2ccccc2Cl)o1)C1CC1 | -9.93% (inactive)
Cc1ccc(CC2C(=O)N(c3ccc(F)cc3)C(=O)C2C)cc1 (configuration not stated) | -10.9% (inactive)
C=CC(=O)Nc1ccc(Nc2ccnc(Nc3ccc(N4CCN(C)CC4)cc3)n2)cc1 | 55.9% (active)
CCC(C(=O)OC)n1cnc2scc(-c3ccc(C)cc3)c2c1=O (configuration not stated) | -1.08% (inactive)
Cc1ccc(Nc2ccc(C(N)=O)cc2[N+](=O)[O-])cc1 | 54.7% (active)
C[C@@H]1CC[C@@]2(OC1)O[C@H]1C[C@H]3[C@@H]4CC=C5C[C@@H](O)[C@H](O)C[C@]5(C)C4CC[C@]3(C)[C@H]1[C@@H]2C (some centres not stated) | 26.8% (inactive)
Cn1c(=O)c2sccc2n(Cc2ccc(Br)cc2)c1=O | -7.24% (inactive)
CC(C)c1ccc(NC(=S)NC2CC3C=CC2C3)cc1 (configuration not stated) | -12.9% (inactive)
O=P(c1ccc2c(c1)OCCO2)(N1CCOCC1)N1CCOCC1 | 1.28% (inactive)

Compound | inhibition
Cc1csc(NC(=O)C2=COCCO2)n1 | 17.8% (inactive)
CC(Sc1ncnc2c1cnn2-c1ccccc1)C(=O)Nc1ccc(N2CCOCC2)cc1 (configuration not stated) | 52.7% (inactive)
N#Cc1c(N)n(CCOC(=O)c2ccc(Cl)cc2)c2nc3ccccc3nc12 | 3.34% (inactive)
COC(=O)[C@H](C(C)C)n1c(C)c(C(C)=O)c(C(C)=O)c1C | -0.72% (inactive)
C=CCOc1c(CNn2cn[nH]c2=S)cccc1OC | 0.65% (inactive)
Cc1ccc(N=C2NC(=O)/C(=C/C=C/c3ccco3)S2)cc1C | 42.9% (inactive)
COc1cc2c(cc1NC(=O)CN1CCN(S(=O)(=O)c3ccc(F)cc3)CC1)oc1ccccc12 | 11.4% (inactive)
CCOc1ccc(-c2nnc(-c3ccco3)o2)cc1 | 55% (active)
CC1CN(CC(=O)NC(C)c2ccccc2)CC(C)O1 (configuration not stated) | 0.77% (inactive)
CC(=O)Nc1ccc(S(=O)(=O)N2CCC(N(C)CCC(C)C)CC2)cc1 | -0.3% (inactive)
CCOc1ccccc1C1CC(c2ccc(Cl)cc2)Nc2nc(N)nn21 (configuration not stated) | 10.8% (inactive)
NS(=O)(=O)c1ccc2nc(NC(=O)C3=COCCO3)sc2c1 | 58.1% (active)
CC(C)(C)OC(=O)N1CCC(NC(=O)c2[nH]cnc2C(=O)N[C@@H](Cc2ccccc2)C(=O)OCc2ccccc2)CC1 | 9.22% (inactive)
COc1cc(Cl)ccc1OCc1cc(C(=O)N(C)CCc2c(C)n[nH]c2C)no1 | -14.3% (inactive)
N#CCCN(C(=O)COC(=O)c1ccc(S(=O)(=O)N2CCCCCC2)cc1)c1ccccc1 | -3.59% (inactive)
CC(=O)OC1CCC2C3CCC4=C(CC(F)C(=O)C4)C3CCC12C (configuration not stated) | -26.5% (inactive)
Cc1cccc(NC(=O)c2ccc([N+](=O)[O-])o2)c1 | 5.65% (inactive)
CC(C)[C@H](NC(=O)N1CCn2c1nc1ccccc12)C(=O)NC1CC1 | 35.9% (inactive)
Cc1ccc(S(=O)(=O)N2CCN(C(=O)c3ccccc3-c3nc4ccccc4s3)CC2)c(C)c1 | 66.5% (active)
COc1ccc(OCC(=O)NN2Cc3ccccc3C2=N)cc1 | 10.9% (inactive)
CCOC(=O)C(CO)NC(=O)C1(NC(C)=O)CCCC1 (configuration not stated) | 2.61% (inactive)
CCC1(CC)NC(=O)N(CC(=O)OCC(=O)NC(=O)c2ccccc2)C1=O | 5.01% (inactive)
COc1ccc(Cc2nnc(NC(=O)Cc3cccs3)s2)cc1 | 5.51% (inactive)

Compound | inhibition
O=C(C1CCC1)N1CCN(c2ccccc2)CC1 | 4.58% (inactive)
Cc1nc2c(ncn2-c2ccccc2)c(=O)n1NC(=O)CN1CCCC1 | -8.96% (inactive)
CCOc1ccc(C(=O)NC2CCN(S(=O)(=O)CC)CC2)cc1 | 2.75% (inactive)
COC(=O)C1CC2=C(CC(C)(C)CC2=O)N(c2ccccc2)C1=O (configuration not stated) | 54.1% (active)
CCCc1ccc(-c2csc(NC(=O)Cc3cccs3)n2)cc1 | 86.3% (active)
O=C(CCCNS(=O)(=O)c1cccc2nsnc12)NCCN1CCN(c2ccccc2F)CC1 | 5.08% (inactive)
CCOC(=O)c1sc(NC(=O)CSc2nc(O)c(Cc3ccccc3)c(=O)[nH]2)nc1C | 45.5% (inactive)
CN=C1S/C(=C\c2c(OC)cc(OC)cc2OC)C(=O)N1C | 7.51% (inactive)
CCC1(C(=O)c2ccccc2)C(c2cccc([N+](=O)[O-])c2)C1(C(=O)OC)C(=O)OC (configuration not stated) | -3.23% (inactive)
COc1ccc2c(CC(=O)N3CCc4cc(OC)c(OC)cc4C3)coc2c1 | -6.31% (inactive)
COc1ccccc1CNC(=O)COC(=O)c1cccs1 | -6.34% (inactive)
Brc1ccccc1C1Nc2cccc3cccc(c23)N1 | 56% (active)
CC(=O)NCCNC(=O)c1cc(-c2cccc3ccccc23)nc2ccccc12 | 60.3% (active)
NS(=O)(=O)c1ccc(CCNC(=O)CNC(=O)Cc2ccccc2)cc1 | 3.4% (inactive)
S=C(Nc1cccnc1)Nc1ccccn1 | 3.47% (inactive)
Cc1ccc(CN2C(=O)CCC2C(=O)NCCCN2CCCCC2C)cc1 (configuration not stated) | 102% (active)
O=C1N(Cc2ccc3c(c2)OCO3)c2ccccc2C1(O)c1c[nH]c2ccccc12 (configuration not stated) | 2.95% (inactive)
Cn1cc(CCC(=O)N2CCCC(C(=O)c3ccc(C(C)(C)C)cc3)C2)cn1 (configuration not stated) | 5.89% (inactive)
CCC(CC)c1nnc(NC(=O)c2nn(C)c(=O)c3ccccc23)s1 | -0.4% (inactive)
O=CN1CCN(C(=O)c2ccc3c(c2)OCO3)CC1 | -7.77% (inactive)
CC(C)(Oc1ccc(Cl)cc1)C(=O)OCC(=O)NCCc1ccc(S(N)(=O)=O)cc1 | 19% (inactive)
CCC(=O)Nc1nc2ccccc2n1Cc1ccccc1C | 69.6% (active)
Cc1cc(/C=C2\SC(=O)N(C)C2=O)c(C)n1-c1cccc(C(=O)O)c1 | 54.7% (active)

Compound | inhibition
Cc1ccc(C2(C)NC(=O)N(CC(=O)N3CC(=O)Nc4ccccc43)C2=O)cc1 (configuration not stated) | -7.93% (inactive)
O=c1[nH]c2ccccc2n2c(-c3ccccc3)nnc12 | 55.3% (active)
Cc1ccccc1NC(=O)CCNS(=O)(=O)c1ccc2[nH]c(=O)oc2c1 | -8.2% (inactive)
CC(C)C1C2=C(CC(C)(C)CC2=O)ON1c1ccccc1 (configuration not stated) | 14.7% (inactive)
CC(=O)c1cccc(OCC(=O)OCC(=O)Nc2cc(S(=O)(=O)N3CCCCC3)ccc2C)c1 | 38.5% (inactive)
CCc1nnc(NC(=O)CCC(=O)N2CCN(c3cc(C)ccc3C)CC2)s1 | 27.2% (inactive)
O=C(NCCc1ccccn1)c1cc(-c2ccc(Cl)cc2)nc2ccccc12 | 13.5% (inactive)
Cn1c(=O)c2c(nc(N/N=C/c3cccs3)n2Cc2ccc(Br)cc2)n(C)c1=O | 70.5% (active)
Cc1cc(C)cc(C(=O)NC(=S)Nc2ccc3[nH]c(=O)[nH]c3c2)c1 | 10.9% (inactive)
CC(=O)NC(C)c1nc2ccccc2n1Cc1ccccc1F (configuration not stated) | -8.31% (inactive)
CC(CN1CCOCC1)OC(=O)c1ccc(Cl)cc1Cl (configuration not stated) | 8.15% (inactive)
Cc1ccc(Cl)cc1-c1ccc(/C=N/n2cnnc2)o1 | 63.3% (active)
Cc1ccc(C(=O)NC(C)c2ccccc2)cc1Br (configuration not stated) | -2.36% (inactive)
O=C(OCc1nc2ccccc2[nH]1)C1CCCCC1 | -0.04% (inactive)
Cc1ccc(C)c(Cn2cnc3c(oc4ccccc43)c2=O)c1 | 29.7% (inactive)
Cc1ccc(C2(C)NC(=O)N(CC(=O)Nc3ccccc3C(=O)N3CCCCC3)C2=O)cc1 (configuration not stated) | 56.8% (active)
O=C(C1CCCN1S(=O)(=O)c1ccc(Br)cc1)N1CCOCC1 (configuration not stated) | -2.49% (inactive)
CCCCNc1nc2c(c(=O)n(C)c(=O)n2C)n1Cc1cccc(OC)c1 | 13.6% (inactive)
CC(=O)Nc1ccc(NC(=O)CSC2=NS(=O)(=O)c3ccccc3N2)cc1 | 22% (inactive)
CCC(C)NC(=O)c1nn(C)c(=O)c2ccccc12 (configuration not stated) | -22% (inactive)
Cc1ccc(OCCCCc2c(C)n[nH]c2C)cc1 | 65.1% (active)
N#Cc1ccc(-c2ccc(Cl)cc2)nc1Oc1ccc(F)cc1 | -5.52% (inactive)
CCOC(=O)c1ccc(NC(=S)N2CCN(c3ccccn3)CC2)cc1 | -3.13% (inactive)
